Data published in the EternaBench riboswitch data.

Tested on: MS2 coat protein
Assay: apparent Kd, MS2 coat protein; higher = weaker binding; RNA-MaP array; FMN 200 µM where present
In short: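 The apparent Kd comes from binding curves fitted cluster by cluster, filtered, and summarised as a median. Those curves followed SNAP-549-labelled MS2 coat protein from 0.7 or 1.5 nM, doubling to 3 µM, on Illumina sequencing-chip clusters where stalled E. coli RNA polymerase had transcribed the designs, without and then with constant ligand. The buffer was 100 mM Tris-HCl pH 7.5, 80 mM KCl, 4 mM MgCl2, BSA, DTT, yeast tRNA and Tween-20, and green signal was normalised to red-channel RNA signal and control-cluster median Fmax.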

[1] = designed as: ON switch for flavin mononucleotide, no ligand
[2] = ligand present: flavin mononucleotide, designed as: ON switch for flavin mononucleotide
[3] = designed as: OFF switch for flavin mononucleotide, no ligand
[4] = ligand present: flavin mononucleotide, designed as: OFF switch for flavin mononucleotide

Row | Sequence | apparent Kd [1] | apparent Kd [2] | apparent Kd [3] | apparent Kd [4]
1 | GCGCCGCAGCGGUACACGAGACAUGAGGAUCACCCAUGUGACAGAAGGGACUUGUUAAAGGUAGGUCAGGAUAUGUCUUAAAAG | 184 nM | 56.5 nM |  | 
2 | UCAGUAGAGUCAGGAUAUACGAAAGUAGAUCCUUACAUGAGGAUCACCCAUGUAGAAGGGACUCUACUGUAAGUCGGAAACGAC |  |  | 14.1 nM | 69.1 nM
3 | UAGGACUACGUAGGAUAUGUAGGAUAUUCCUACAUGAGGAUCACCCAUGUUAGCAUGUAAGUAGGACAGAAGGACGUGGUAAAU | 695 nM | 79.9 nM |  | 
4 | AUAAAACAAAACCACACAUGAGGAUCACCCAUGUCAAGAUUACAGGAUAUCCGGCAGAGAUGCAAGGAGAAGGGUGAUCCCAAA | 17.3 nM | 56.9 nM |  | 
5 | UCCUACAUGGGAGGAUAUCCUCAAGAGACAUGAGGAUCACCCAUGUAUUAUAUGCCUCAUGGCAUGGAGAAGGCCCAUGUAGGU | 205 nM | 157 nM |  | 
6 | AUUCUUGGGCAAGGAUAUCCUGUGCGGUUCCGGCUCGUGUCUGUCACAUGAGGAUCACCCAUGUGGGAGAAGGUGCCUGCGGUC |  |  | 6.86 nM | 7.2 nM
7 | GUAACUUAUGUCAGGAUAUUACACGCAUUGCGUGGUGAGAAGGGACAUGAGGAUCACCCAUGUCCGGAUGCGGG |  |  | 39.8 nM | 62.6 nM
8 | AGCAUGUGAGGAUAUGCGGACUCCGGUAAAUCUGGAAUCCAGUAGAAGGCACAUGAGGAUCACCCAUGUGAUAA |  |  | 68.2 nM | 55.9 nM
9 | CGAGAUACGCUCGACCGAAAGGUACAUGAGGAUCACCCAUGUAGAAGGCGAUCCGCAACUCGGAUUGAGGAUAUAUACUACACA |  |  | 31.8 nM | 24.4 nM
10 | UAUAUAUAGUAAGGAUAUGUAUAUAUUUUAUUAACAGAAGGUACUGACAUGAGGAUCACCCAUGUUUUAGUGUGGGCAUGUAGA |  |  | 76.7 nM | 100 nM
11 | GGACAUGUCGUUUACAUGAGGAUCACCCAUGUCGAUGGACAUGAGGAUAUCGAUCCGAAUCGGAUCGAGAAGGCAUGCAUGUCC | 41.8 nM | 18.6 nM |  | 
12 | ACAUGAGGAUCACCCAUGUUAUCCGGGACUUCAAUUAUUUCUAGAAGGCUGUUUACUUGUUAGUCAGAGGAUAUAGAAUUAAAU |  |  | 10.7 nM | 12.5 nM
13 | GUGCGGUAGGAGAAGGACGGAGGCUUCAUUACAUACAUGAGGAUCACCCAUGUAGGAUAUCCUACCUCACGCGGCCUCCUCCUG |  |  | 6.44 nM | 6.79 nM
14 | UAGCUCCAUGUGAGGAUAUAGACUCGGACCCGGGAUUAGAAGGUACAUGAGGAUCACCCAUGUAUCCAACUUGU |  |  | 15.3 nM | 16.6 nM
15 | CGCUACUACCAGAAGGACAUGAGGAUCACCCAUGUAGGAUAUGGGUUACAAGUACCAGUGUAAAGAAACUACGCUACGUUUGCG | 47.2 nM | 7.79 nM |  | 
16 | AUGAGGUCAGGAUAUGCAUGGCGGGACUUGCGUCGUGGCGUGGAGAAGGGACAUGAGGAUCACCCAUGUGGAGA |  |  | 84.6 nM | 76.1 nM
17 | CGUCCGUGGGUAGUGAUCGUACAUGAGGAUCACCCAUGUGGGAAGGAUAUGCAUGCACGUGGACAGCAGAAGGUCCCACAACAA |  |  | 154 nM | 86 nM
18 | GCCGAUUAAGUGAGGAUAUACCUAUGGAUACAUAGGUAGAAGGCACAUGAGGAUCACCCAUGUUCCUCAACGGC |  |  | 15.6 nM | 87.8 nM
19 | GUAGCAUACCGAGGAUAUCUAACGACAAAGUCGACAUGAGGAUCACCCAUGUGGCGAAAGCCUUGGGAGAAGGCGGAAUGCUAC | 16.2 nM | 12.6 nM |  | 
20 | CUUAUGCGGCAGGAUAUCGUGCUUUUCGAGCAGCGAGAAGGGUCUACAUGAGGAUCACCCAUGUCAGUGGCUCU |  |  | 18.3 nM | 37.8 nM
21 | GUGGUCAGACAUGAGGAUCACCCAUGUGGAAUAAAUAAGGAGAAGGAUAUGGAAUAUAGGAUAUACCAGAAGGUUUGGUUGGUG | 112 nM | 116 nM |  | 
22 | AGAUAACAUAGUUAUCCGUAACGGACAUGAGGAUCACCCAUGUAGGAUAUGUUACUCAACGAGUAACAGAAGGACAUGAGUCUU |  |  | 17.3 nM | 102 nM
23 | UUUUAACAUGAGGAUCACCCAUGUGAGGAUAUCGAAAUUUAUAUUUAUAUUAAUUUAACGAGAAGGCACAUUUU |  |  | 91.2 nM | 114 nM
24 | AAUUCACAUGAGGAUCACCCAUGUCAGGAUAUGGUGACGCGGGUUUCGGUGCGUGUUGCCAGAAGGGACAGCUA |  |  | 79.2 nM | 119 nM
25 | GUCGGAAACGACAAGUCAGCUCGUGAGGAUAUACAAUAUUAAAAGAUCACAUGAGGAUCACCCAUGUAGAAGGCACGAGCUGAU |  |  | 31.7 nM | 442 nM
26 | AAGGAUCGAGGAUAUACAUAGAUACAGAUACAUGUAUACGUACAUGAGGAUCACCCAUGUAGAAGGCGAUCAUA |  |  | 37.1 nM | 214 nM
27 | GAUGAGGUAGGAUAUACGAGAAGAUAGGGUAGAUAGAUAACACAUGAGGAUCACCCAUGUAGAAGGACCAGUAG |  |  | 34.5 nM | 79.8 nM
28 | CUUCUGUCAGGAUAUGCGAAUCACCACUGGGUCAGUGGUGAGCAGAAGGGACAUGAGGAUCACCCAUGUAAAGU |  |  | 36.3 nM | 169 nM

Row | Sequence | apparent Kd [1] | apparent Kd [2] | apparent Kd [3] | apparent Kd [4]
29 | AAGUAUAGAGGAUAUAGUAAGUACUACAUGAGGAUCACCCAUGUUCUUCAUUACGUAUUUCUAGAAGGCUGAUAAA |  |  | 376 nM | 581 nM
30 | GUAGCAUUGACAGGAUAUCCAUAUCCGAAAGGGACAUGAGGAUCACCCAUGUCGCGAAAGCGGUGGGAGAAGGGUCUAUGCUAC | 5.03 nM | 4.38 nM |  | 
31 | CCGGAAGUAGAGGAUAUCGUAUCGGAUACGAUACGAGAAGGCUAUACAUGAGGAUCACCCAUGUGUCCUACCGG |  |  | 24.6 nM | 33.3 nM
32 | CUGCCGUAGGAGAAGGACGGCGGGUUAUUUUUGUACAUGAGGAUCACCCAUGUAGGAUAUCCUACGUCAGGCAACCUACUACAG |  |  | 7.26 nM | 10.2 nM
33 | AUAGCAUACCGAGGAUAUUCAUAUAAUAAAUAAACAUGAGGAUCACCCAUGUGGCGAAAGCCUAGGGAGAAGGCGGAAUGCUAC | 225 nM | 25.3 nM |  | 
34 | GCCACAGCAGGAUAUUCAAUAAUUCACAUGAGGAUCACCCAUGUCGAGCGAAAGCUCGAGGGAGAAGGGCUGUGGC |  |  | 39.5 nM | 13.7 nM
35 | GAGAGAGGGUGAGGAUAUUCAGUAAUAAUGAUAGAAGAAGGCACAGACAUGAGGAUCACCCAUGUGGGAAUAAUCCAGAGAGAG | 182 nM | 207 nM |  | 
36 | UUGGACUACGUAGGAUAUGUAGGAUAUUCCUACAUGAGGAUCACCCAUGUUAGCAUGUAAGUAGGACAGAAGGACGUGGUCCAU | 540 nM | 24.9 nM |  | 
37 | UGUAUUAACGGAGGAUAUCGAUAUCAAACAUGAGGAUCACCCAUGUUGAGGAUCACCCAUGUCCAUGAGAAGGCUGGCGUACUU | 20.8 nM | 20.6 nM |  | 
38 | UGGUUGGGAGGAUAUCCAAUAUAUGACAUGAGGAUCACCCAUGUUUCCACUCGUACCUCCGGAGAAGGCCCUUCCC |  |  | 21.7 nM | 20.7 nM
39 | CUGUAGAUAUCAGGAUAUCUAUUUCCUACAUGAGGAUCACCCAUGUAGGUGAUCAGCCAAGUAAAGGAGAAGGGAUAUCUAUAG | 38.5 nM | 11 nM |  | 
40 | AAAGAAGAAAGACAGGAUAUGGAUGGGUAAACAUGAGGAUCACCCAUGUAUAAGAAAGAAAGAAACCAGAAGGGUCAAAAGAAAA | 165 nM | 33.6 nM |  | 
41 | GUAGCUAUCGGAGGAUAUUCAUACCGGAAACGGACAUGAGGAUCACCCAUGUGCGGAAACGCUUGGGAGAAGGCCGAUAGCUAC | 247 nM | 19.4 nM |  | 
42 | CUCCGGCGUGUAGGAUAUGGAUCCGAUUAGGAUCCAGAAGGACAUGAGGAUCACCCAUGUACAUGUAAACAGUCAUCACCGGAU |  |  | 8.57 nM | 37.2 nM
43 | GGUAUCUCCCGUGAGGAUAUGCGGCGUAGAACAUGAGGAUCACCCAUGUCCUUCGAAUGGGUUACGCAGAAGGCACGACGGUACC | 33.3 nM | 18.5 nM |  | 
44 | UUUGAUAGCACAGGAUAUUGUCAUUUGAGUUGUCAAGAAGGGUGUACAUGAGGAUCACCCAUGUAAUGGUUGCCUCGCUGACUU |  |  | 175 nM | 279 nM
45 | UUAAUGUGAGGAUAUCAGGUGUGCUAGAGAACUGGUACAUCUGAGAAGGCACAUGAGGAUCACCCAUGUUCUUC |  |  | 42.8 nM | 197 nM
46 | GAGACAUGUGAGAAGGCGCCACACGCGAGUGGGCGAGGAUAUCACAUGAGGAUCACCCAUGUUAGCCCUCGACCGCGACGCGGG |  |  | 10.1 nM | 47.3 nM
47 | AAUUUACAGCUAGGAUAUACAUGAGGAUCACCCAUGUGACGAUCGGAUCUUAUGAUCGUGUCCGUGUAGAAGGAGCAAAUAAGA |  |  | 8.15 nM | 10 nM
48 | ACCGGGUACACAGGAUAUCACGUCCUGACAUGAGGAUCACCCAUGUCGGUCUGAGAAGGGUGGUCCCGCAGCCGACUGUGAUGG | 254 nM | 27.3 nM |  | 
49 | GGUGCGUCUGUGAGGAUAUGCUGGUCCUUGGCUCGGCAGAAGGCACAUGAGGAUCACCCAUGUGGUGUCGUGCC |  |  | 18.5 nM | 34.6 nM
50 | GGUCCUUCUGUUAGGAUAUGCUUUGGGCUUCCGCAGUAGAAGGAACAUGAGGAUCACCCAUGUCCGAUGCCGUC |  |  | 86 nM | 88.1 nM
51 | UUUAUAAAUUAGAAGGCAUGAUGAAUUACAAUAGACAUGAGGAUCACCCAUGUGUGUUCAUGUCAUGAGGAUAUAGUCAUAUAU | 17.5 nM | 9.93 nM |  | 
52 | CUUAGUUUGUAGAAGGGUGACAUGAGGAUCACCCAUGUGCGUCGCCUGGAAGACCAGGGUACGCCACAGGAUAUACAAAGUAAG | 46.7 nM | 23.1 nM |  | 
53 | AUAUGAUAGAUAGGAUAUACAUUGGAUUUAAAAGUAGAAGGAUCAAGUGGGAAUUAUACAUGAGGAUCACCCAUGUUUUUGGAU | 59 nM | 46.7 nM |  | 
54 | UUCAGCUCGUGAGGAUAUACAUGUGCUGGAAACAGCACUAUUAAGAUCACAUGAGGAUCACCCAUGUAGAAGGCACGAGCUGAG |  |  | 48 nM | 585 nM
55 | UUUAUAAAUUAGAAGGCGAGAUGAAUUACAAUAGACAUGAGGAUCACCCAUGUGUACCCAUGUCUUGAGGAUAUAGUCAUAUAU | 132 nM | 48 nM |  | 
